Legend:
M14 = assay: Antitumor activity against human M14 cells assessed as growth inhibition at 10 uM relative to control; type: functional; conditions: read-out: GI
In short: (§1)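 After drug addition, plates were incubated 48 h at 37 °C under 5% CO2. Adherent cells were fixed with cold TCA (10% final, 60 min, 4 °C) and suspension cells with 16% final TCA. Staining used 0.4% SRB in 1% acetic acid, solubilized in 10 mM trizma, read at A515. Percent growth was calculated from time-zero, control and treated absorbances.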

PC-3 = assay: Antitumor activity against human PC-3 cells assessed as growth inhibition at 10 uM relative to control; type: functional; conditions: read-out: GI; in short: as §1
DU-145 = assay: Antitumor activity against human DU-145 cells assessed as growth inhibition at 10 uM relative to control; type: functional; conditions: read-out: GI; in short: as §1
SR = assay: cells; conditions: Homo sapiens
SF-268 = assay: Antitumor activity against human SF-268 cells assessed as growth inhibition at 10 uM relative to control; type: functional; conditions: read-out: GI; in short: as §1
UACC-62 = assay: Antitumor activity against human UACC-62 cells assessed as growth inhibition at 10 uM relative to control; type: functional; conditions: read-out: GI
In short: (§2)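 Drug exposure 48 h at 37 °C, 5% CO2. Adherent cells fixed with cold TCA (10% final), suspension cells with TCA (16% final). Stained with 0.4% SRB in 1% acetic acid, dissolved in 10 mM Tris, A515. Growth relative to time-zero and untreated control.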

OVCAR-4 = assay: Antitumor activity against human OVCAR-4 cells assessed as growth inhibition at 10 uM relative to control; type: functional; conditions: read-out: GI; in short: as §1
SK-OV-3 = assay: Antitumor activity against human SK-OV-3 cells assessed as growth inhibition at 10 uM relative to control; type: functional; conditions: read-out: GI; in short: as §2
A498 = assay: Antitumor activity against human A498 cells assessed as growth inhibition at 10 uM relative to control; type: functional; conditions: read-out: GI; in short: as §1
TK-10 = assay: Antitumor activity against human TK-10 cells assessed as growth inhibition at 10 uM relative to control; type: functional; conditions: read-out: GI; in short: as §2
NCI/ADR-RES = assay: Antitumor activity against human NCI-ADR-RES cells assessed as growth inhibition at 10 uM relative to control; type: functional; conditions: read-out: GI; in short: as §1
SF-295 = assay: Antitumor activity against human SF-295 cells assessed as growth inhibition at 10 uM relative to control; type: functional; conditions: read-out: GI; in short: as §1
ACHN = assay: Antitumor activity against human ACHN cells assessed as growth inhibition at 10 uM relative to control; type: functional; conditions: read-out: GI; in short: as §1
UACC-257 = assay: Antitumor activity against human UACC-257 cells assessed as growth inhibition at 10 uM relative to control; type: functional; conditions: read-out: GI; in short: as §2
HOP-92 = assay: Antitumor activity against human HOP-92 cells assessed as growth inhibition at 10 uM relative to control; type: functional; conditions: read-out: GI; in short: as §1

IC50 (SR) [nM]	SMILES	inhibition of growth at 10 µM (M14) [%]	inhibition of growth at 10 µM (PC-3) [%]	inhibition of growth at 10 µM (DU-145) [%]	inhibition of growth at 10 µM (SF-268) [%]	inhibition of growth at 10 µM (UACC-62) [%]	inhibition of growth at 10 µM (OVCAR-4) [%]	inhibition of growth at 10 µM (SK-OV-3) [%]	inhibition of growth at 10 µM (A498) [%]	inhibition of growth at 10 µM (TK-10) [%]	inhibition of growth at 10 µM (NCI/ADR-RES) [%]	inhibition of growth at 10 µM (SF-295) [%]	inhibition of growth at 10 µM (ACHN) [%]	inhibition of growth at 10 µM (UACC-257) [%]	inhibition of growth at 10 µM (HOP-92) [%]
350	COc1cc(/C=N/Nc2nc(-c3ccc(Cl)cc3)c(C#N)c(N3CCOCC3)n2)cc(OC)c1OC	48.8	45.7	32.2	17.6	31.7	11.2	< 1	33.7	15.7	59	13.8	36.7	< 1	59.1
770	N#Cc1c(-c2ccc(Cl)cc2)nc(N/N=C/c2ccc[nH]2)nc1N1CCOCC1	< 1	53.4	15.8	53.8	12	25.9	15.3	68.3	36.7	15.5	41.6	17.5	12.1	31.1
–	N#Cc1c(-c2ccc(Cl)cc2)nc(NN2C(=O)CCC2=O)nc1N1CCOCC1	< 1	< 1	< 1	< 1	< 1	< 1	< 1	< 1	< 1	< 1	< 1	< 1	< 1	< 1
–	CSc1nc(Cl)c(C#N)c(-c2ccc(Cl)cc2)n1	< 1	< 1	< 1	< 1	25.6	< 1	< 1	< 1	< 1	< 1	< 1	< 1	< 1	< 1
–	N#Cc1c(-c2ccc(Cl)cc2)nc(N/N=C2/C(=O)Nc3ccccc32)nc1N1CCOCC1	< 1	< 1	< 1	< 1	< 1	< 1	< 1	< 1	< 1	< 1	< 1	< 1	< 1	< 1
–	N#Cc1c(-c2ccc(Cl)cc2)nc(N/N=C/c2ccco2)nc1N1CCOCC1	28.6	31.7	14.6	25.5	41.8	54.4	50.6	< 1	37.6	24.2	26.2	23.3	< 1	59.4
–	CC1=NN(c2nc(-c3ccc(Cl)cc3)c(C#N)c(N3CCOCC3)n2)C(=O)C1	10	< 1	< 1	< 1	21	48.5	13.4	42	< 1	< 1	< 1	26.4	< 1	93.7
–	N#Cc1c(-c2ccc(Cl)cc2)nc(NN)nc1N1CCOCC1	< 1	< 1	< 1	< 1	10.7	< 1	< 1	27.8	< 1	< 1	< 1	< 1	< 1	10.6
–	CSc1nc(-c2ccc(Cl)cc2)c(C#N)c(N2CCOCC2)n1	< 1	< 1	< 1	13.9	< 1	18.2	11	54.3	< 1	12	< 1	< 1	< 1	21.1
–	CSc1nc(O)c(C#N)c(-c2ccc(Cl)cc2)n1	< 1	< 1	< 1	< 1	< 1	< 1	< 1	< 1	< 1	< 1	< 1	< 1	< 1	24.7
–	Cc1cc(C)n(-c2nc(-c3ccc(Cl)cc3)c(C#N)c(N3CCOCC3)n2)n1	< 1	< 1	< 1	14.4	< 1	< 1	15.2	46.3	< 1	10.6	< 1	11.8	< 1	24.7
–	N#Cc1c(-c2ccc(Cl)cc2)nc(NN2C(=O)c3ccccc3C2=O)nc1N1CCOCC1	< 1	< 1	< 1	< 1	< 1	< 1	< 1	< 1	< 1	< 1	< 1	< 1	< 1	< 1
